Source: ChEMBL document CHEMBL4043298, “Discovery of a Potent (4 R,5 S)-4-Fluoro-5-methylproline Sulfonamide Transient Receptor Potential Ankyrin 1 Antagonist and Its Methylene Phosphate Prodrug Guided by Molecular Modeling” (J Med Chem, 2018)
Values after ≈ are worked out from the molar mass of the structure shown.

Legend:
[1] = Kinetic solubility of the compound; format: physicochemical; settings: read-out: Kinetic_solubility
[2] = Clearance in rat liver microsomes; format: ADME, microsome
In short: (§1)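 Hepatic clearance predicted from human or rat liver microsome incubations.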

[3] = Clearance in human liver microsomes; format: ADME, microsome; in short: as §1
[4] = biological target: Transient receptor potential cation channel subfamily A member 1 (Homo sapiens, UniProt O75762); experiment: Inhibition of human TRPA1 expressed in HEK293 cells assessed as inhibition of cinnamaldehyde-induced Ca2+ influx preincubated for 20 mins followed by cinnamaldehyde induction by FLIPR assay; format: cell-based
Transient receptor potential cation channel subfamily A member 1 (Homo sapiens, UniProt O75762), sequence (O75762 whole entry): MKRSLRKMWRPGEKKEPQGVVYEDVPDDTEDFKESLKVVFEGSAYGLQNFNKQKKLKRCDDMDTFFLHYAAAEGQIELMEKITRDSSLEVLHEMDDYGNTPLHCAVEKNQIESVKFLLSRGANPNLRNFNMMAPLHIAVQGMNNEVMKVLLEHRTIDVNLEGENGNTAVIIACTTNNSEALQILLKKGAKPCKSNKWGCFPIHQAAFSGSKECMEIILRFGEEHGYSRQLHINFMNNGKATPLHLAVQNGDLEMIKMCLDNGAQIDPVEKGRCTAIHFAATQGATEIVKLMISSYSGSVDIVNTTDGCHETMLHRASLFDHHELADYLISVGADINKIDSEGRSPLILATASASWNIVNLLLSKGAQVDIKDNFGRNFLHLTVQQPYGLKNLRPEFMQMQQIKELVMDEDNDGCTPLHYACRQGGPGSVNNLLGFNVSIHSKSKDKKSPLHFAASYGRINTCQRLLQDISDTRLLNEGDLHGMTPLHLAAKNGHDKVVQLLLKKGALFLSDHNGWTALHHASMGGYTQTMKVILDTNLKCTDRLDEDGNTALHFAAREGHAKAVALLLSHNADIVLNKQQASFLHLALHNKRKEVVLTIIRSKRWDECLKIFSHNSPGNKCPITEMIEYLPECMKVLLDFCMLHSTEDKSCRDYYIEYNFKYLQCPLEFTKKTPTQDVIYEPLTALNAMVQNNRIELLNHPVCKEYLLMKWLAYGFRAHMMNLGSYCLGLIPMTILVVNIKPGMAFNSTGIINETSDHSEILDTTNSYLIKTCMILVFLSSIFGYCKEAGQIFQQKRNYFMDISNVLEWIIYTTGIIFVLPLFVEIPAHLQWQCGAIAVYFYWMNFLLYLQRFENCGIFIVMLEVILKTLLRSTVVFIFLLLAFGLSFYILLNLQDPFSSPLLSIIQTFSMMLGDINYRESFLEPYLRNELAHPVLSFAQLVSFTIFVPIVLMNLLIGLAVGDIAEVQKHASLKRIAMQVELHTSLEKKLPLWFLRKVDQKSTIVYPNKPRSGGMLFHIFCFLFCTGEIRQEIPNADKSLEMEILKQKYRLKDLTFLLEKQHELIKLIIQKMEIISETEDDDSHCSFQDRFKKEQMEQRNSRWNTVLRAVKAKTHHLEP

[5] = Lipophilicity, log D of the compound at pH 7.4; settings: buffer
[6] = AUC (0 to 24 hrs) in rat at 30 mg/kg, po; format: ADME, organism-based; set-up: dose 30 mg/kg, time < 24 hr, route oral; settings: in vivo
In short: (§2)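 Rat oral dose of 30 or 100 mg/kg given as an amorphous suspension. Solid was dissolved in DMSO and precipitated into aqueous MCT, giving a final 15% DMSO/85% MCT. Plasma exposure measured over 0–24 h. The target multiple is unbound Cmax divided by the rat TRPA1 IC50.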

[7] = Permeability across apical to basolateral side in MDCK cells; format: ADME, cell-based, Canis lupus familiaris; settings: dog, read-out: permeability
[8] = Cmax in rat at 1 mg/kg, po; format: ADME, organism-based; set-up: dose 1 mg/kg, route oral; settings: in vivo
In short: (§3)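 Rat oral dose of 1 mg/kg in MCT vehicle (0.5% methylcellulose with 0.2% Tween 80 in water). Parent plasma exposure measured over 0–24 h. The target multiple is unbound Cmax divided by the rat TRPA1 IC50.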

[9] = biological target: Transient receptor potential cation channel subfamily A member 1 (Rattus norvegicus, UniProt Q6RI86); experiment: Inhibition of rat TRPA1 expressed in HEK293 cells assessed as inhibition of cinnamaldehyde-induced Ca2+ influx preincubated for 20 mins followed by cinnamaldehyde induction by FLIPR assay; format: cell-based
Transient receptor potential cation channel subfamily A member 1 (Rattus norvegicus, UniProt Q6RI86), sequence (Q6RI86 whole entry): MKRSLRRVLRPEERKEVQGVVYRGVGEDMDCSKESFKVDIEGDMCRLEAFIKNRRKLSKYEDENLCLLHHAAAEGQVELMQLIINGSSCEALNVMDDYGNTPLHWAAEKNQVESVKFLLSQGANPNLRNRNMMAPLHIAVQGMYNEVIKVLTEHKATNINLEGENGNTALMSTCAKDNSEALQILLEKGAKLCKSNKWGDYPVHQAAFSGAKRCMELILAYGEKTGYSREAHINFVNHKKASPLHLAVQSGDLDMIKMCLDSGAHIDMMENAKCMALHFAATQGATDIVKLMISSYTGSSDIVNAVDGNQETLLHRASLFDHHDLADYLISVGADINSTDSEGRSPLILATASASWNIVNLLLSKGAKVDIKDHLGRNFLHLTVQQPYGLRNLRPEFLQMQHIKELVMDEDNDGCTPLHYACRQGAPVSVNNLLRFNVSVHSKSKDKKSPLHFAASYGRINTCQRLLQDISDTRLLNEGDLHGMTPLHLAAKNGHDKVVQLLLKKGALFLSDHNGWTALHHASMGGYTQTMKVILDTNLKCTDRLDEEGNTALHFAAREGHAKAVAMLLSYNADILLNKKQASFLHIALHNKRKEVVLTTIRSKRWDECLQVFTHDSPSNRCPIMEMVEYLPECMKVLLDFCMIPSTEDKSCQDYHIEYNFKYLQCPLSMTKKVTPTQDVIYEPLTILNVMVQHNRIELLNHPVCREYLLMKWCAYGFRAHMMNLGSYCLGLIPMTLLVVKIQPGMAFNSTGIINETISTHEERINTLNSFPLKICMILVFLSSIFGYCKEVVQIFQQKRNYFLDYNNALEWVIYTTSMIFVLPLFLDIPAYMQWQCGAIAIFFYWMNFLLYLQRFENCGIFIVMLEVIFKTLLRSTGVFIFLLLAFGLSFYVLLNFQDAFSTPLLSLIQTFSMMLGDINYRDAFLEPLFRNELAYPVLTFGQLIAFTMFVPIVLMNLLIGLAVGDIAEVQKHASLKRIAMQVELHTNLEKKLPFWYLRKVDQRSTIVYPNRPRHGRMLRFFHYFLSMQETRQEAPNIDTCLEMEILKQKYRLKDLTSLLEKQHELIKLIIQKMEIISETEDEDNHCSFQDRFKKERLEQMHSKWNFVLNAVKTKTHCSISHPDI

[10] = Cmax in rat at 100 mg/kg, po; format: ADME, organism-based; set-up: dose 100 mg/kg, route oral; settings: in vivo; in short: as §2
[11] = biological target: Transient receptor potential cation channel subfamily V member 1 (Homo sapiens, UniProt Q8NER1); experiment: Inhibition of human TRPV1
[12] = Protein binding in rat plasma; format: ADME, cell-free; settings: read-out: PPB (converted)
[13] = biological target: Transient receptor potential cation channel subfamily M member 8 (Homo sapiens, UniProt Q7Z2W7); experiment: Inhibition of human TRPM8
Transient receptor potential cation channel subfamily M member 8, sequence (Q7Z2W7 whole entry): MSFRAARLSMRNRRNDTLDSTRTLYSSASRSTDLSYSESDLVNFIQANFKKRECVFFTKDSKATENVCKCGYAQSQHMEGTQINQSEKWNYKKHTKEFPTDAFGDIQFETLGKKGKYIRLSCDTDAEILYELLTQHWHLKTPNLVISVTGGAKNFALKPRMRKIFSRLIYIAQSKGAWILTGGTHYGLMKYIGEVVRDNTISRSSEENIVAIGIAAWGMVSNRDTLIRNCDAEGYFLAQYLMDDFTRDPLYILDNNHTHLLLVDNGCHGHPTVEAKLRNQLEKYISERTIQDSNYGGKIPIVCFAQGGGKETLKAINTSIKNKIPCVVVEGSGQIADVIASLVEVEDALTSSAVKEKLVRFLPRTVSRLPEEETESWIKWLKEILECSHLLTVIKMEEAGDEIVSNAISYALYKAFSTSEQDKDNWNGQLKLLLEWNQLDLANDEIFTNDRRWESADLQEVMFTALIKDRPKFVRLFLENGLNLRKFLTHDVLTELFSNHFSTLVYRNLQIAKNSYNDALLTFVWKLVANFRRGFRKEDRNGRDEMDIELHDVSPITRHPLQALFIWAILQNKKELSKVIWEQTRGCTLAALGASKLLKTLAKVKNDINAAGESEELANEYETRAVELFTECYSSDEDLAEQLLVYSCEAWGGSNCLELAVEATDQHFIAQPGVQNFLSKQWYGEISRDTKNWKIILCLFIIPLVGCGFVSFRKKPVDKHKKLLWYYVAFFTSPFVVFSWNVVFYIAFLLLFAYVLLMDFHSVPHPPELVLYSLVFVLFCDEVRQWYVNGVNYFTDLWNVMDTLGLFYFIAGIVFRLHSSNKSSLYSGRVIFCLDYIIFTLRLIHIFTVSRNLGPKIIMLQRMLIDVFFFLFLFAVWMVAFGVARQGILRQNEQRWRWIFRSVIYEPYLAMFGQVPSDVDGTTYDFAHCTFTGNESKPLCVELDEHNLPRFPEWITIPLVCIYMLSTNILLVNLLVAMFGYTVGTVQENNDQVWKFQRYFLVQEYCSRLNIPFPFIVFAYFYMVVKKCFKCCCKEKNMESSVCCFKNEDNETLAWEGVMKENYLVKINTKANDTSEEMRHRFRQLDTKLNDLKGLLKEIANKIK

Rattus norvegicus [14] = experiment: Volume of distribution at steady state in rat at 1 mg/kg, iv; format: ADME, organism-based; settings: in vivo
hERG (KCNH2) = hERG (KCNH2) (Homo sapiens, UniProt Q12809); experiment: Inhibition of human ERG at 10 uM by patch clamp assay relative to control
hERG (KCNH2), sequence (Q12809 whole entry): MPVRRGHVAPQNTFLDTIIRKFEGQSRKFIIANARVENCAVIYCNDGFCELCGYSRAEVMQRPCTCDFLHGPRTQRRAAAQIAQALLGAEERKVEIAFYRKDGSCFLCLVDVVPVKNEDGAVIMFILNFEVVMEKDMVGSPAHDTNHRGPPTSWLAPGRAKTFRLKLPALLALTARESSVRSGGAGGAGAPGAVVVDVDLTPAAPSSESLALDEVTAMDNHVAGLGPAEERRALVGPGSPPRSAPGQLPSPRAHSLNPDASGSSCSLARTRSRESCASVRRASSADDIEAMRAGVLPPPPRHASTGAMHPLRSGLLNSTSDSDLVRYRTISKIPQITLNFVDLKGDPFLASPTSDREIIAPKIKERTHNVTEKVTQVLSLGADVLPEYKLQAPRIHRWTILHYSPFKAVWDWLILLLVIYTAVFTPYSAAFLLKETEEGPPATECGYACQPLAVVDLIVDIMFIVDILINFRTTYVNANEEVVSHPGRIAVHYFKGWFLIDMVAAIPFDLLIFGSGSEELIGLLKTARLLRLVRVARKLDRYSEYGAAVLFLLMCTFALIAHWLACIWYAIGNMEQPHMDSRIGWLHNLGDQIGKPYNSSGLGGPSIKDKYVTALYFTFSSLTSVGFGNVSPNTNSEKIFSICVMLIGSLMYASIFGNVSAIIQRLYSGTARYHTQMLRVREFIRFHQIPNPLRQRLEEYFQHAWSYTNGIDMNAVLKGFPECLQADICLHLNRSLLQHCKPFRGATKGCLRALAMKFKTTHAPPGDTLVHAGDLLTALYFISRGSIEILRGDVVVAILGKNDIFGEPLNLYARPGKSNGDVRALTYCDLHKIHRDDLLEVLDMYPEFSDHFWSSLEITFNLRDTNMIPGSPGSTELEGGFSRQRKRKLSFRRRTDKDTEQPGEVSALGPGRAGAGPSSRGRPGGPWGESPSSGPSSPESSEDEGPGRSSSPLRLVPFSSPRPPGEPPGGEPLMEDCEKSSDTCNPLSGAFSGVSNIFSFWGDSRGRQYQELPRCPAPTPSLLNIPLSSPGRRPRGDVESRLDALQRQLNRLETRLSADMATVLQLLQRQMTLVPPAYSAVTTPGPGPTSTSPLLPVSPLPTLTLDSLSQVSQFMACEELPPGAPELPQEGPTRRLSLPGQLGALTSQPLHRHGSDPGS
In short: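 hERG potassium channel inhibition measured by automated patch clamp at a single concentration of 10 μM.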

[15] = Cmax in rat at 30 mg/kg, po; format: ADME, organism-based; set-up: dose 30 mg/kg, route oral; settings: in vivo; in short: as §2
[16] = Ratio of unbound Cmax in rat at 1 mg/kg, po to IC50 for rat TRPA1; in short: as §3
[17] = Protein binding in human plasma; format: ADME, cell-free; settings: read-out: PPB (converted)
[18] = AUC (0 to 24 hrs) in rat at 1 mg/kg, po; format: ADME, organism-based; set-up: dose 1 mg/kg, time < 24 hr, route oral; settings: in vivo; in short: as §3
[19] = Ratio of unbound Cmax in rat at 100 mg/kg, po to IC50 for rat TRPA1; in short: as §2
[20] = AUC (0 to 24 hrs) in rat at 100 mg/kg, po; format: ADME, organism-based; set-up: dose 100 mg/kg, time < 24 hr, route oral; settings: in vivo; in short: as §2
[21] = Ratio of unbound Cmax in rat at 30 mg/kg, po to IC50 for rat TRPA1; in short: as §2
[22] = Oral bioavailability in rat at 1 mg/kg; format: ADME, organism-based; settings: in vivo
Rattus norvegicus [23] = experiment: Half life in rat at 1 mg/kg, iv; format: ADME, organism-based; settings: in vivo

Row | Compound | solubility kinetic [1] | CLhep predicted [2] | CLhep predicted [3] | IC50 [4] | logD [5] | other results
1 | C[C@H]1[C@H](F)C[C@@H](C(=O)NCc2cc(-c3ccc(C(F)(F)F)nc3)ncn2)N1S(=O)(=O)c1ccc(F)cc1 | 2 µM (≈ 1.08 µg/mL) | 19 mL/min/kg | 10 mL/min/kg | 179 nM | 2.7 | 
2 | O=C(NCc1cc(-c2ccc(C(F)(F)F)nc2)ncn1)[C@@H]1C[C@@H](F)CN1S(=O)(=O)c1ccc(F)cc1 |  | 10 mL/min/kg | 5 mL/min/kg | 1200 nM | 2.4 | 
3 | C[C@H]1[C@H](F)C[C@@H](C(=O)NCc2cc(-c3cnc(C(F)(F)F)nc3)c(F)cn2)N1S(=O)(=O)c1ccc(F)cc1 | 84 µM (≈ 47 µg/mL) | 18 mL/min/kg | 13 mL/min/kg | 33 nM | 2.6 | 
4 | C[C@H]1[C@H](F)C[C@@H](C(=O)NCc2cc(-c3cnc(C(F)(F)F)nc3)nc(C3CC3)n2)N1S(=O)(=O)c1ccc(F)cc1 | < 1 µM | 22 mL/min/kg | 10 mL/min/kg | 5 nM | 3.8 | 
5 | O=C(NCc1cc(-c2ccc(C(F)(F)F)nc2)ncn1)[C@@H]1CCCCN1S(=O)(=O)c1ccc(F)cc1 |  | 46 mL/min/kg | 18 mL/min/kg | 2300 nM | 3.4 | 
6 | O=C(NCc1cc(-c2ccc(C(F)(F)F)nc2)ncn1)[C@@H]1C[C@H](F)CN1S(=O)(=O)c1ccc(F)cc1 |  | 40 mL/min/kg | 7 mL/min/kg | 4400 nM | 1.8 | 
7 | C[C@H]1[C@H](F)C[C@@H](C(=O)NCc2cc(-c3cnc(C(F)(F)F)nc3)ncc2C#N)N1S(=O)(=O)c1ccc(F)cc1 | 14 µM (≈ 7.93 µg/mL) | 16 mL/min/kg | 9 mL/min/kg | 10 nM |  | 
8 | C[C@H]1[C@H](F)C[C@@H](C(=O)NCc2ccnc(-c3cnc(C(F)(F)F)nc3)c2)N1S(=O)(=O)c1ccc(F)cc1 | < 1 µM | 25 mL/min/kg | 12 mL/min/kg |  | 3 | 
9 | C[C@H]1[C@H](F)C[C@@H](C(=O)NCc2cc(-c3cnc(C(F)(F)F)nc3)ccn2)N1S(=O)(=O)c1ccc(F)cc1 | 132 µM (≈ 71.5 µg/mL) | 18 mL/min/kg | 16 mL/min/kg |  | 3.3 | 

Further lines, with some results ahead:

Row | solubility kinetic [1] | CLhep predicted [2] | CLhep predicted [3] | IC50 [4] | logD [5] | Compound | other results
10 | 8 µM (≈ 4.62 µg/mL) | 36 mL/min/kg | 14 mL/min/kg | 328 nM | 2.5 | C[C@H]1[C@H](F)C[C@@H](C(=O)NCc2c(F)cnc(-c3cnc(C(F)(F)F)nc3)c2F)N1S(=O)(=O)c1ccc(F)cc1 | 
11 | 18 µM (≈ 9.76 µg/mL) | 18 mL/min/kg | 14 mL/min/kg |  | 2.3 | C[C@H]1[C@H](F)C[C@@H](C(=O)NCc2cc(-c3cnc(C(F)(F)F)cn3)ncn2)N1S(=O)(=O)c1ccc(F)cc1 | 
12 |  | 47 mL/min/kg | 19 mL/min/kg | 13 nM | 2.9 | C[C@H]1CC[C@@H](C(=O)NCc2cc(-c3ccc(C(F)(F)F)nc3)ncn2)N1S(=O)(=O)c1ccc(F)cc1 | 
13 |  | 27 mL/min/kg | 10 mL/min/kg | 1500 nM | 2.4 | O=C(NCc1cc(-c2ccc(C(F)(F)F)nc2)ncn1)[C@@H]1CCN1S(=O)(=O)c1ccc(F)cc1 | 
14 |  | 30 mL/min/kg | 19 mL/min/kg | 239 nM | 4.3 | C[C@@H]1CC[C@@H](C(=O)NCc2cc(-c3ccc(C(F)(F)F)nc3)ncn2)N1S(=O)(=O)c1ccc(F)cc1 | 
15 | 123 µM (≈ 69.7 µg/mL) | 25 mL/min/kg | 17 mL/min/kg | 96 nM | 2.3 | C[C@H]1[C@H](F)C[C@@H](C(=O)NCc2cc(-c3cnc(C(F)(F)F)nc3)c(C#N)cn2)N1S(=O)(=O)c1ccc(F)cc1 | 
16 | 8 µM (≈ 4.61 µg/mL) | 21 mL/min/kg | 15 mL/min/kg | 13 nM | 2.5 | C[C@H]1[C@H](F)C[C@@H](C(=O)NCc2cc(-c3cnc(C(F)(F)F)nc3)c(Cl)cn2)N1S(=O)(=O)c1ccc(F)cc1 | 
17 | 53 µM (≈ 28.8 µg/mL) | 18 mL/min/kg | 11 mL/min/kg | 64 nM | 2.5 | C[C@H]1[C@H](F)C[C@@H](C(=O)NCc2cc(-c3cnc(C(F)(F)F)nc3)ncn2)N1S(=O)(=O)c1ccc(F)cc1 | 
18 | < 1 µM | 17 mL/min/kg | 10 mL/min/kg | 8 nM | 2.6 | C[C@H]1[C@H](F)C[C@@H](C(=O)NCc2cc(-c3cnc(C(F)(F)F)nc3)ncc2F)N1S(=O)(=O)c1ccc(F)cc1 | AUC(0-t) at 24 h [6]: 32.8 µM·h; Papp A→B [7]: 11.2 ×10⁻⁶ cm/s; Cmax [8]: 30 nM; IC50 [9]: 36 nM; Cmax [10]: 2510 nM; IC50 [11]: > 20000 nM; fraction unbound [12]: 0.028; IC50 [13]: > 20000 nM; Vdss (Rattus norvegicus [14]): 7.5 L/kg; inhibition at 10 µM (hERG (KCNH2)): 14.3%; Cmax [15]: 2330 nM; Ratio [16]: 0.02; fraction unbound [17]: 0.02; AUC(0-t) at 24 h [18]: 0.56 µM·h; Ratio [19]: 1.95; AUC(0-t) at 24 h [20]: 39.6 µM·h; Ratio [21]: 1.81; bioavailability [22]: 12%; t1/2 (Rattus norvegicus [23]): 7.5 h
19 | < 1 µM | 20 mL/min/kg | 11 mL/min/kg | 5 nM |  | C[C@H]1[C@H](F)C[C@@H](C(=O)NCc2cc(-c3cnc(C(F)(F)F)nc3)ncc2Cl)N1S(=O)(=O)c1ccc(F)cc1 | 
20 |  | 43 mL/min/kg | 16 mL/min/kg | 154 nM | 2.7 | O=C(NCc1cc(-c2ccc(C(F)(F)F)nc2)ncn1)[C@@H]1CCCN1S(=O)(=O)c1ccc(F)cc1 | 
